High-throughput results deposited in PubChem by The Scripps Research Institute Molecular Screening Center.
Shown are actives, neighbours in structure and some others; about 0.55% of the full set was active somewhere.
V1R ag counter: activates human V1a receptor in oxytocin agonist counter-screen; P37288; CHO-V1R cells, Fluo-8 calcium fluorescence, agonist mode; 0% DMSO, 100% 3 nM vasopressin; activation, % at 3 µM; 320,000 compounds, 0.25% hits; AID 2797;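 active means activation above the mean activation of all tested compounds plus 3 SD, per screening run, cut at about 20% in these data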;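 further: signal is peak over basal fluorescence ratio across a 100 second FLIPR read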
TRPN1 ag: zebrafish TRPN1 (NompC) channel agonism | HEK293 zebrafish TRPN1-YFP, Fluo-8 calcium fluorescence; 100% = response to 87 µM carbachol | activation, % at 3 µM | 220,000 compounds, 0.18% hits;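 active means activation above its plate's cutoff, the mean activation of test wells on that plate plus 3 SD, cut at about 19% in these data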;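 further: 0% = DMSO alone and 100% = 87 µM carbachol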
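Control set: carbachol 87 µM as high control, DMSO as low control; system: HEK293 stable line with zebrafish TRPN1-YFP; read-out: % activation versus carbachol response; detection: intracellular calcium fluorescence with Fluo-8; doses: single test compound dose, 3 µM nominal, 0.3% DMSO; schedule: dye 1 h 37 °C plus 30 min RT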
TRPML3 ag: agonists of human TRPML3 channel; Q8TDD5; HEK293 TRPML3-YFP, Fluo-8 calcium fluorescence; 100% = the carbachol control signal; activation, % at 3 µM; 220,000 compounds, 0.29% hits; AID 1448;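 active means activation above its plate's cutoff, the mean activation of the plate's test wells plus 3 SD, cut at about 12% in these data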;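 further: 0% = DMSO only wells and 100% = carbachol wells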
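Test system – HEK293 line with stable expression of human TRPML3-YFP channel · Control set – carbachol 87 µM final as high control (100%), DMSO as low control (0%) · Signal – Fluo-8 calcium dye fluorescence, ex 470-495, em 515-575 nm · Incubation – 1-h 37 °C dye load, 5-s basal, 120-s post-compound reads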
OXTR agonist: activates the human oxytocin receptor | CHO-OTR cells, Fluo-8 calcium fluorescence; normalized: DMSO 0%, oxytocin 100% | activation, % at 3 µM | 320,000 compounds, 0.32% hits | AID 2435;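 active means activation above the mean of all tested compounds plus 3 SD, cutoff set per screening run, cut at about 20% in these data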;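 further: peak over basal fluorescence ratio from a 100 s FLIPR kinetic read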
Target sequence (P30559 whole entry, looked up): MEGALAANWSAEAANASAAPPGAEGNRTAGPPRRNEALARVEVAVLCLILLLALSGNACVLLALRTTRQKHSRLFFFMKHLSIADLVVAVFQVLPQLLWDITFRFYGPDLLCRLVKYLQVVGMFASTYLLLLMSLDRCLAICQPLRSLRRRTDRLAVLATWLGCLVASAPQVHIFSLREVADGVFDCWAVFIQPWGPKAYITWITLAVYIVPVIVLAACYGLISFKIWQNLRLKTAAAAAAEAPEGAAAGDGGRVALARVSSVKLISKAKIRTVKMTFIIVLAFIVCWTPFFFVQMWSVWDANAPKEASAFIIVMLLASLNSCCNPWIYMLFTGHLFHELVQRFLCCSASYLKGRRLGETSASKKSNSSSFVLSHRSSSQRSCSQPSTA
OXTR potentiator: potentiators of human oxytocin receptor | P30559 | CHO-OTR cells, Fluo-8 calcium fluorescence, potentiator mode; 0% = oxytocin EC15, 100% = EC100 | activation, % at 3 µM | 320,000 compounds, 0.061% hits;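 active means activation above that plate's cutoff, the mean activation of tested compounds plus 3 SD, cut at about 6.6% in these data, passing the limit was not always enough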;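 further: 100% uses oxytocin at 75 nM as the full agonist control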
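Replication – single well per compound, singlicate · Assay system – CHO cell line stably expressing human OTR · Timing – 6 min pre-incubation, 100 s read · Measure – normalized max/min fluorescence ratio, % activation · Doses – 3.0 µM, one dose · Detection – Fluo-8 calcium dye fluorescence · Probe or stimulus – oxytocin near EC15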
V1aR agonist cf: confirmation of human vasopressin V1a receptor agonists. shares compounds with V1R ag counter. CHO-V1R cells, Fluo-8 calcium fluorescence, agonist. activation, % at 3 µM. 180 compounds, 20% hits. AID 434964;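 active means average activation exceeds primary screen hit cutoff, cut at about 21% in these data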;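 further: peak over basal fluorescence ratio during a 100 s FLIPR read; 0% = DMSO only wells and 100% = 3 nM vasopressin wells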
OXTR counter: counter-screen for V1a receptor agonists: oxytocin receptor agonists | shares compounds with V1R ag counter | CHO-OTR cells, Fluo-8 calcium fluorescence, agonist | activation, % at 3 µM | 180 compounds, 10% hits | AID 434969;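 active means mean activation over three repeats above the cutoff from the earlier oxytocin receptor agonist screen, cut at about 20% in these data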;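 further: peak over minimum fluorescence ratio within a 100 second FLIPR read; 0% = DMSO only wells and 100% = oxytocin high control wells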
The depositor's hits bear a star; nt = no result shown.

SMILES	V1R ag counter	TRPN1 ag	TRPML3 ag	OXTR agonist	OXTR potentiator	V1aR agonist cf	OXTR counter
COc1ccc(/C=N/NC(=O)c2nnn(-c3nonc3N)c2-c2cccc(OC)c2)cc1	26*	nt	nt	16	-5	25*	25*
Cc1ccc([N+](=O)[O-])cc1S(=O)(=O)Nc1cccc(S(=O)(=O)NC2=NCCC2)c1	1	nt	nt	1	5	nt	nt
O=C(Cc1c(F)cccc1Cl)Nc1nc2ccccc2s1	22*	0	0	1	-20	2	-1
CCC1Sc2ccc(S(=O)(=O)Nc3ccc(OC)cc3)cc2NC1=O (stereo not drawn)	20*	nt	nt	13	-13	5	4
O=C(O)c1cccc(CN2C(=O)c3ccccc3C2=O)c1	0	nt	nt	0	-13	nt	nt
Cc1cc(C)c(S(=O)(=O)Nc2ncccc2C)c(C)c1	1	nt	nt	0	-3	nt	nt
O=C(Nn1c(-c2ccncc2)nc2ccccc2c1=O)c1ccc([N+](=O)[O-])cc1Cl	0	1	-1	0	-3	nt	nt
O=C(NC(=S)NCCc1ccccn1)c1ccco1	117*	0	0	0	0	0	0
CCCOc1ccc(-c2c(C(=O)N/N=C/c3ccncc3)nnn2-c2nonc2N)cc1	21*	nt	nt	9	-13	0	0
O=C(NC1CCN(Cc2ccc(Cl)cc2)CC1)c1cn(-c2ccccc2)nc1-c1cccnc1	0	nt	nt	1	-3	nt	nt
CCOC(=O)c1cn(Cc2cccc(Cl)c2)c2cc(C)nn2c1=O	1	1	1	0	-1	nt	nt
CC[C@@H](C(=O)[C@@H](C)[C@@H](O)[C@H](C)CCc1ccc(C)c(O)c1C(=O)O)[C@H]1O[C@](CC)([C@H]2CC[C@](O)(CC)[C@H](C)O2)C[C@@H]1C	42*	nt	nt	32*	-9	nt	nt
COc1cc(C(=O)NNC(=S)NC(=O)c2ccc3c(c2)OCO3)cc(OC)c1OC	0	0	0	8	-5	nt	nt
CC(C)Cn1c(-c2ccc(Br)cc2)c[nH]c1=S	35*	-4	-1	8	-24	0	-1
Cc1cc(NCc2ccccc2)nc2ccccc12	32*	4	3	17	-35	14	1
COc1ccc(N(CC(=O)N2CCN(c3cccc(C)c3)C(C)C2)S(=O)(=O)c2c(C)n[nH]c2C)cc1 (stereo not drawn)	23*	-1	0	0	-14	0	-1
CCOc1cc(/C=C2\SC(=S)N(NS(=O)(=O)c3ccccc3)C2=O)ccc1O	12	nt	nt	8	-19	nt	nt
CCN(CC(=O)Nc1c(F)cccc1F)C(=O)C1CCN(C(=O)Nc2ccccc2)CC1	1	nt	nt	1	-3	nt	nt
COc1ccc(C2C(C(=O)c3cccs3)=C(O)C(=O)N2c2cccc(C)n2)cc1 (stereo not drawn)	0	-1	0	0	-5	nt	nt
CCOC(=O)C(=CNc1cc(OC)ccc1-n1cccc1)C(=O)OCC	-2	-2	-2	-2	-9	nt	nt
O=C(Cc1cccc(NC(=O)C2CCCN(C(=O)C3CCC3)C2)c1)Nc1cccc(C(=O)N2CCCC2)c1 (stereo not drawn)	-1	nt	nt	-1	-5	nt	nt
CCOc1cccc(-c2c(C(=O)N/N=C/c3cccs3)nnn2-c2nonc2N)c1	24*	nt	nt	19	-5	14	7
Nc1c(C(=O)NCc2ccc3c(c2)OCO3)nnn1Cc1ccc(Br)cc1	37*	15	8	16	-9	15	23*
Cc1ccc(/C=N/NC(=O)c2nnn(-c3nonc3N)c2-c2ccc3c(c2)OCO3)s1	30*	nt	nt	12	-4	14	3
C[C@H](CO)N1C[C@H](C)[C@@H](CN(C)Cc2ccc(-c3ccccc3)cc2)Oc2c(NS(=O)(=O)c3cn(C)cn3)cccc2C1=O	77*	nt	nt	1	-4	-1	1
SMILES	V1R ag counter	TRPN1 ag	TRPML3 ag	OXTR agonist	OXTR potentiator	V1aR agonist cf	OXTR counter
Fc1ccc2cnc(-c3ccccc3)c(-c3cc(C(F)(F)F)cc(C(F)(F)F)c3)c2c1	0	nt	nt	0	7	nt	nt
COC(=O)C1=C(C)N(Cc2ccccc2)C(=NCCc2c[nH]c3ccccc23)N[C@H]1c1cccc(C(F)(F)F)c1	20*	nt	nt	16	-5	4	6
CC(C)(C)c1ccc(S(=O)(=O)N2CCN(C(=O)C3=COCCO3)CC2)cc1	4	nt	nt	6	-7	nt	nt
COc1cccc2c1C(=O)c1c(O)c3c(c(O)c1C2=O)C[C@@](O)(C(C)=O)C[C@@H]3O[C@H]1C[C@H](N)[C@H](O)[C@H](C)O1	nt	13	8	nt	nt	nt	nt
O=C(OCCN1C(=O)c2cccc3c(N4CCOCC4)ccc(c23)C1=O)c1ccccc1Cl	26*	7	2	12	-11	30*	42*
CCOC(=O)c1[nH]c(CN2CCN(c3ccc(OC)cc3)CC2)c(C(=O)OCC)c1C	24*	nt	nt	18	-29	12	22*
Cc1ccccc1Cn1nnc(C(=O)Nc2ccc3c(c2)OCCO3)c1N	2	nt	nt	5	-12	nt	nt
CC(OC(=O)c1c2c(nc3ccccc13)/C(=C\c1ccc3c(c1)OCO3)CCC2)C(=O)Nc1ccc(S(N)(=O)=O)cc1 (stereo not drawn)	nt	28*	22*	nt	nt	nt	nt
O=S(=O)(c1ccc(N2CCC(c3ccc(Cl)cc3)=N2)cc1)N(CCO)CCO	19	-1	1	9	-21	nt	nt
CCN(CC)c1ccc2cc(-c3nc4ccccc4n3C)c(=O)oc2c1	18	7	2	17	-12	nt	nt
Cc1ccc(NC(=O)c2ccc(OC(=S)N3CCOCC3)cc2)cc1	26*	0	1	3	-13	0	0
CCCCCc1ccc(OCCCC[n+]2ccc(C)cc2)c(CCCCC)c1	22*	-1	0	10	-26	13	17
O=C(Cn1nc(C(=O)O)c2ccccc2c1=O)Nc1cc(C(F)(F)F)ccc1-n1cncn1	1	nt	nt	5	2	nt	nt
CCCN(C(=O)CSc1ncnc2sccc12)c1c(N)n(Cc2ccccc2)c(=O)[nH]c1=O	0	nt	nt	0	-4	nt	nt
Cc1ccc(NC(=O)CN2C(=O)N/C(=C/c3ccc(N4CCOCC4)cc3)C2=O)cc1	1	-1	2	-1	-6	nt	nt
Cc1ccc(C(C)NC(=S)NCc2ccc(F)cc2)c(C)c1 (stereo not drawn)	23*	nt	nt	3	-16	4	2
COc1ccc(Cl)cc1C(=O)NNC(=S)NC(=O)c1cc(-c2ccccc2)nc2ccccc12	26*	5	1	14	-22	35*	21*
CCN(CC)c1ccc2c(Cl)c(Br)c(=O)oc2c1	85*	2	1	62*	-22	nt	nt
O=C(Cn1ccc(NC(=O)OCc2ccccc2)nc1=O)NCCc1c[nH]c2ccccc12	0	nt	nt	0	-5	nt	nt
